Laboratory results from ChEMBL document CHEMBL1687899, “Structure-activity relationships in nucleotide oligomerization domain 1 (Nod1) agonistic γ-glutamyldiaminopimelic acid derivatives” (J Med Chem, 2011).

Tests used:
Assay type in all cases: functional, cell-based
[1] = target: T1, Nucleotide-binding oligomerization domain-containing protein 1 (Homo sapiens, UniProt Q9Y239); test: Agonist activity at human NOD-1 expressed in human HEK293 cells assessed as NF-kappaB induction by spectrophotometric analysis
T1 sequence (Q9Y239 whole entry): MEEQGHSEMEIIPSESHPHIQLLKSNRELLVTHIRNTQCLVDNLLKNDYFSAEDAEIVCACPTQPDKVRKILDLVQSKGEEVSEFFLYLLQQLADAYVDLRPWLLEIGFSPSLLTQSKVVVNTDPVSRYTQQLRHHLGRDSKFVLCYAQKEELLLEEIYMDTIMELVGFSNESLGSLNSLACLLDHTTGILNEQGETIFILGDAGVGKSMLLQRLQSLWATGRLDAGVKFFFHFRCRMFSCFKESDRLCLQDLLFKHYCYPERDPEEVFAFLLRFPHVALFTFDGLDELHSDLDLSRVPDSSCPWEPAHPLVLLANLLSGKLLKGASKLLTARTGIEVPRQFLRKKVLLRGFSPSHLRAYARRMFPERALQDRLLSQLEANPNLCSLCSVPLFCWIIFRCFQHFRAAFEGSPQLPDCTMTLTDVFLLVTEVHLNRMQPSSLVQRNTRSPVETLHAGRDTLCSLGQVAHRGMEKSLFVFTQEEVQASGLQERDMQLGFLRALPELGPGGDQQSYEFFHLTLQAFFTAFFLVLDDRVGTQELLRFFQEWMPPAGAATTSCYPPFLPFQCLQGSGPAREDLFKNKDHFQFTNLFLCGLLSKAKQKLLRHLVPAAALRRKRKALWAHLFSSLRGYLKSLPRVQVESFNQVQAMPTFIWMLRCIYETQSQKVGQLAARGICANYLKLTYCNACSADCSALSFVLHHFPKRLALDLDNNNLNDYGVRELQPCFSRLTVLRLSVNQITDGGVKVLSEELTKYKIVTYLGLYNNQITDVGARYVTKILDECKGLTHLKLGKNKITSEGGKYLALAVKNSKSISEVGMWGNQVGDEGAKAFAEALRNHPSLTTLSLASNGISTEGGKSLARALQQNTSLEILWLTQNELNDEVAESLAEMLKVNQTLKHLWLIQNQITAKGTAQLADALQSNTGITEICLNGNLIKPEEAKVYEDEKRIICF
Procedure, shortened: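 HEK-Blue cells (HEK293 stably transfected with human Nod1 and an NF-κB/AP-1-inducible secreted alkaline phosphatase reporter) were kept in selection medium with zeocin and normocin. Cells at ~10^5 cells/mL were grown to confluency and then given graded compound concentrations. Supernatant sAP was read spectrophotometrically at 620 nm with an alkaline phosphatase-specific chromogen.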

[2] = Upregulation of p38 MAPK expression in human […] by flow cytometry
Procedure, shortened: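 Fresh heparinized human whole blood was incubated with graded compound concentrations diluted in saline for 15 min at 37°C. Erythrocytes were lysed and leukocytes fixed in one step, then permeabilized in ice-cold methanol for 30 min. Cells were stained 60 min with PE anti-phospho-p38MAPK (pT180/pY182) or a PE IgG1 κ isotype control. Flow cytometry acquired 20,000 gated events.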

[3] = Upregulation of CD11b expression in human […] by flow cytometry
Procedure, shortened: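 Fresh anticoagulated human whole blood was incubated with graded compound dilutions for 1 h at 37°C, with saline negative controls. Samples were chilled 15 min, then stained with anti-CD11b/Mac-1 on ice for 30 min so only surface CD11b was labelled. Erythrocytes were lysed and leukocytes fixed, then washed. Flow cytometry in single-color PE mode acquired 20,000 gated events.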

SMILES	EC50 [1]	Activity [2]	Activity [3]
CCCCCCCCCCCC(=O)N[C@H](CCC(=O)NC(CCCC(N)C(=O)O)C(=O)O)C(=O)OCC (some centres undefined)	69 pM		
CCCCCCCCCCCC(=O)N[C@H](CCC(=O)N[C@H](CCCCN)C(=O)O)C(=O)O	> 100000 pM		
CCCCCCCCCCCOC(=O)[C@@H](CCC(=O)NC(CCCC(N)C(=O)O)C(=O)O)NC(=O)CCCCCCCCCCC (some centres undefined)	134 pM		
CCCCCCCCCCCC(=O)N[C@H](CCC(=O)NCCCC[C@@H](N)C(=O)O)C(=O)O	370 pM		
CCCCCCCCCCCCCCCCN(CCCCCCCCCCCCCCCC)[C@H](CCC(=O)NC(CCCC(N)C(=O)O)C(=O)O)C(=O)O (some centres undefined)	120 pM		
CCCCCCCCCCCCN[C@H](CCC(=O)NC(CCCC(N)C(=O)O)C(=O)O)C(=O)O (some centres undefined)	23 pM		
CCCCCCCCCCCC(=O)N[C@H](CCC(=O)NC(CCCC(N)C(=O)O)C(=O)O)C(=O)O (some centres undefined)	27 pM	Dose-dependent effect	Dose-dependent effect
CCCCCCCCCCCC(=O)N[C@H](CCC(=O)NCCCC[C@H](N)C(=O)O)C(=O)O	960 pM		
CCCCCCCCCCCC(=O)NC(CCCC(NC(=O)CC[C@@H](NC(=O)CCCCCCCCCCC)C(=O)O)C(=O)O)C(=O)O (some centres undefined)	580 pM		
CCCCCCCCCCCOC(=O)CCCC(=O)NC(CCCC(N)C(=O)O)C(=O)O (centres undefined)	390 pM		
CCCCCCCCCCCC(=O)N[C@H](CCC(=O)NC(CCCC(NC(=N)N)C(=O)O)C(=O)O)C(=O)O (some centres undefined)	622 pM		
CCCCCCCCN(CCCCCCCC)[C@H](CCC(=O)NC(CCCC(N)C(=O)O)C(=O)O)C(=O)O (some centres undefined)	200 pM		
